# MPTP inh: mitochondrial permeability transition pore inhibitors, primary screen, biochemical, isolated mouse mitochondria, absorbance; Ca2+ swelling absorbance, 30 min; inhibition, % at 10 µM; actives 1.4% (n = 360,000); AID 602449, 2012;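 active = inhibition of 50% or more, scaled per plate between neutral and stimulator controls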;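 note: 0% = DMSO wells given calcium and 100% = 1 mM EGTA wells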
# aDG glyco up: activators of alpha-DG glycosylation, primary screen, uHTS, Pro5-aDG cells, AlphaScreen; alpha-DG glycosylation AlphaScreen (IIH6); 0% Pro5, 100% B10-LARGE cell signal; activation, % at 10 µM; actives 0.22% (n = 360,000); AID 624168, 2012;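 active = activation of at least 8% versus controls, or a plate z-score of at least 8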;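 note: Pro5 are CHO cells carrying HIG-tagged alpha-DG that lacks glycosylation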
# V-ATPase pH: regulators of yeast V-ATPase proton pumping, primary screen, pHLuorin cytosolic pH fluorescence. S. cerevisiae. response, % at 10 µM. actives 0.37% (n = 350,000). AID 504577, 2011; in the data active = response mostly above about 7.3%, no sharp cut-off; inactive = mostly below about 5.4%; note: actives read high
# Lipid droplet: inhibitors of hepatocyte lipid droplet formation, primary screen, imaging, high-throughput imaging, BODIPY stain; AML12 mouse hepatocytes, oleate lipid droplets; inhibition, % at 6.5 µM; actives 0.4% (n = 240,000);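 active = lipid droplet intensity inhibited by at least 50%, with more than 500 cells counted; inconclusive = wells with under 300 cells, treated as cytotoxic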
#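 Material: mouse AML12 hepatocyte cell line, fixed after treatment; Timing: compound with oleate, overnight; Technique: high-content imaging of BODIPY-stained droplets and DAPI nuclei; Probe or stimulus: oleate, 100 µM final; Dosing: compound at 6.5 µM only.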
# ADAM10 inh: human ADAM10 inhibitors, primary screen, biochemical, QFRET, HTS | AID 720582, 2013 | actives 0.62% (n = 370,000) | inhibition, % at 7 µM | Disintegrin and metalloproteinase domain-containing protein 10 (Homo sapiens), O14672 | recombinant ADAM10, EDANS/DABCYL FRET peptide cleavage, 3 h;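 active = inhibition above a per-campaign cutoff equal to the mean of compounds falling between control-based bounds plus 3 SD, cut at about 20% in these data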;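 note: 0% = DMSO wells while the 100% control is not disclosed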
# Target sequence (O14672 214-748 limits assumed): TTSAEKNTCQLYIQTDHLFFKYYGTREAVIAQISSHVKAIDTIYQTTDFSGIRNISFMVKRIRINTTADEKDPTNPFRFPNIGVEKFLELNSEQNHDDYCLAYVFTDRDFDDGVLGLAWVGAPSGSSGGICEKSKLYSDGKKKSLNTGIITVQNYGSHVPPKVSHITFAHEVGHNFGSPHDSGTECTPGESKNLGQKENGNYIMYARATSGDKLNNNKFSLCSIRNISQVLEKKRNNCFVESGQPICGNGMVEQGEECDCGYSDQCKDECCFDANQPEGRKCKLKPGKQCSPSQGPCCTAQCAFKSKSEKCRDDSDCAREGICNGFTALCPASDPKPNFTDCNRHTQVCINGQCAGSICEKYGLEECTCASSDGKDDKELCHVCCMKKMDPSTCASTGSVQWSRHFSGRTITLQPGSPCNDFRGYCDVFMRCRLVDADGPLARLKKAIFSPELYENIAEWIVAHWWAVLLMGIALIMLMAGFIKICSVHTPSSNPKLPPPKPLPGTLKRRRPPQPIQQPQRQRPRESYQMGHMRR
# ADAM17 inh: ADAM17 inhibitors, primary screen, biochemical, QFRET. Disintegrin and metalloproteinase domain-containing protein 17 (Homo sapiens), P78536. AID 720648, 2013. actives 0.83% (n = 370,000). recombinant ADAM17, EDANS/DABCYL FRET peptide cleavage. inhibition, % at 6.95 µM;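 active = inhibition above the mean of compounds lying between control limits plus 3 SD, set per campaign, cut at about 8.5% in these data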;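 note: 0% = DMSO-only wells as the low control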
# MPTP counter: fluorescence retest of MPTP screen hits in isolated mitochondria, single concentration; shares compounds with MPTP inh; membrane potential, Rhodamine 123 fluorescence; inhibition, % at 10 µM; actives 78% (n = 5,000); in the data active = inhibition above about 22%;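 note: 0% = DMSO vehicle and 100% = positive control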
# MPTP swell DR: mitochondrial permeability transition pore inhibitors, dose response, biochemical, absorbance, uHTS hits | shares compounds with MPTP inh | isolated mitochondria swelling | IC50, µM | actives 58% (n = 780) | AID 651561, 2012; in the data active = IC50 below about 20 µM
# MPTP counter DR: fluorescent counter-screen in isolated mitochondria, dose response, counter-screen for MPTP inhibitor project, biochemical, fluorescence, uHTS hits | shares compounds with MPTP inh | isolated mitochondria counterscreen, fluorescence read-out | IC50, µM | actives 49% (n = 780) | AID 651564, 2012; in the data active = IC50 below about 80 µM
# Numbers without * were called inactive; i = inactive; ? = inconclusive; · = no result shown. Hits are enriched below; roughly 3.1% of the tested compounds scored in any of these assays.
SMILES,MPTP inh,aDG glyco up,V-ATPase pH,Lipid droplet,ADAM10 inh,ADAM17 inh,MPTP counter,others
COc1cccc(C(=O)Nc2ccc(C(=O)NCC3COc4ccccc4O3)cc2)c1 (stereo unspecified),·,·,·,·,-6,4,·,
CC(=O)C1CCN(Cc2ccccc2)CC1,-1,0,-6,7,5,-6,·,
COc1cc(NC(=O)Nc2cccc([N+](=O)[O-])c2)cc(OC)c1,98*,0,-3,-3,-3,-2,89*,
CC(C)N(C(=S)Nc1cccc(C(F)(F)F)c1)C(C)c1ccccn1 (stereo unspecified),92*,0,6,-3,-1,-2,83*,
O=C(NCCc1ccccc1)c1ccc(Sc2ccccc2Cl)c([N+](=O)[O-])c1,·,·,·,·,3,1,·,
CC(C)[C@H](NC(=O)OCc1ccccc1)C(=O)N[C@@H](Cc1ccccc1)C1(O)CN(C)C(C(=O)NCc2ccccn2)CO1 (stereo partly specified),·,·,·,·,-8,-3,·,
COc1ccc([N+](=O)[O-])cc1NCc1cccnc1,0,0,-3,12,-10,-3,·,
CCCC(CCC)=NNc1ccc(S(=O)(=O)Nc2ccccc2OC)cc1[N+](=O)[O-],7,0,-3,34,6,3,·,
CCCCN(C)c1c(C)nc2ccc(C(=O)NCCOc3ccc(OC)cc3)cn12,96*,2,·,·,·,·,78*,
O=[N+]([O-])c1ccc(NN=Cc2cccc3ccccc23)cc1,89*,0,-1,·,-18,-1,71*,
CCCCOc1ccc(CSc2nc(C)[nH]c2[N+](=O)[O-])cc1[N+](=O)[O-],56*,0,-4,-1,16,3,75*,
C(=C\c1nccc2c1[nH]c1ccccc12)/c1ccccc1,7,1,3,2,-300,-146,·,
CCCC1CCC2(CC1)CCC2OC(=S)Nc1ccc(Cl)cc1 (stereo unspecified),·,·,·,·,3,-1,·,
O=C(Nc1cc(Sc2ccccn2)cc([N+](=O)[O-])c1)c1cccc(F)c1,97*,0,-2,-7,16,11*,70*,
O=C(CCN1C(=O)/C(=C/c2ccccc2)SC1=S)NCCCN1CCOCC1,74*,0,0,-10,-9,0,4,MPTP swell DR=i;MPTP counter DR=63*
CCOC(=O)COn1c(-c2cccc(Cl)c2)nc2ccc([N+](=O)[O-])cc21,57*,1,-3,·,0,-3,81*,
CCOC(=O)NC(=O)/C(C#N)=N\Nc1ccc(Cl)cc1,90*,0,-3,·,-1,-6,95*,
Nc1cc(=O)[nH]c(SCc2ccc(Cl)cc2)n1,1,0,-3,2,-10,1,·,
CCOC(=O)c1c(NC(=O)COc2ccccc2OCC)sc2c1CC(C)(C)NC2(C)C,30,-1,7,·,·,·,·,
COc1ccc(CC(/C=C/c2ccc(F)cc2)c2ccccc2)cc1 (stereo unspecified),·,·,·,·,-6,-4,·,
O=C(CN1CCc2onc(-c3ccc(-n4cc(-c5ccccc5)nn4)cc3)c2C1=O)N1CCOCC1,·,·,·,·,-2,-3,·,
COc1ccccc1CNC(=O)C1CC(c2cccc([N+](=O)[O-])c2)=NO1 (stereo unspecified),1,1,4,·,5,0,·,
Fc1ccc(CN2CCN3CCCC3C2C2CCCCC2)cc1F (stereo unspecified),56*,0,1,·,4,-6,-12,MPTP swell DR=16*;MPTP counter DR=>80
COc1ccc(C2=NS(=O)(=O)N(C)C(C(=O)Nc3ccc4c(c3)OCO4)=C2)cc1,2,0,0,-24,-3,4,·,
FC(F)(F)c1nnc(-c2ccccc2)nc1Oc1ccc(Cl)cc1Cl,71*,0,0,·,6,3,1,MPTP swell DR=14*;MPTP counter DR=>80
SMILES,MPTP inh,aDG glyco up,V-ATPase pH,Lipid droplet,ADAM10 inh,ADAM17 inh,MPTP counter,others
CC(C)C[C@@H]1COc2cc(N3CCSCC3)ccc2S(=O)(=O)N1C,·,·,·,·,3,0,·,
COc1ccc(-n2c(SCC(=O)Nc3cccc4ccccc34)nnc2-c2ccco2)cc1,·,·,·,·,11,4,·,
CCC(=O)Nc1nc(CC(=O)Nc2ccccc2OC)cs1,-1,0,-1,-22,8,-5,·,
CCc1nc(N2CCN(C(=O)c3ccco3)CC2)c2c3c(sc2n1)CCCC3,1,0,-4,·,-39,-14,·,
Cc1ccc(C)c(NC(=O)c2cc3ccccn3n2)c1,53*,0,1,7,9,3,5,MPTP swell DR=i;MPTP counter DR=>80
CC(O)(c1ccc(F)c(F)c1)c1nc(-c2csc3ccccc23)cs1 (stereo unspecified),0,1,·,·,8,6,·,
Cc1ccc(NS(=O)(=O)c2ccc(Cl)c(C(=O)Nc3ccccc3-c3nc4ccccc4[nH]3)c2)cc1C,88*,0,-1,3,-79,-13,58*,
Cc1ccc(/C=C2\SC(=S)N(/N=C/c3cc([N+](=O)[O-])ccc3O)C2=O)o1,72*,0,-2,3,·,·,4,
CC(C)(C)c1ccc(CSc2nc(N)cc(=O)[nH]2)cc1,67*,1,-3,·,·,·,76*,
CC(C)CNC(=O)OCc1cn(Cc2ccc(Cl)cc2)nn1,·,·,·,·,-5,-2,·,
C[C@H](c1ccccc1)N1C[C@@H](COCc2ccccc2)Oc2cc(N3CC[C@@H](O)C3)ccc2S1(=O)=O,0,0,·,·,0,5,·,
CC(C)C[C@H]1COc2cc(F)ccc2S(=O)(=O)N1C,·,·,·,·,-1,-2,·,
CCN(C(=O)[C@@H](C)[C@@H](O)c1ccc(C(C)=O)cc1)c1ccccc1,·,·,·,·,-11,-4,·,
O=C(Nc1ccc(Cn2cccn2)cc1)c1ccc(COc2ccc(Br)cc2)cc1,12,0,2,3,10,1,·,
O=C(NCCF)C1Nc2ccc(OC(F)(F)F)cc2C2C=CCC12 (stereo unspecified),0,0,6,·,-6,-5,·,

# Compound activity deposited in PubChem BioAssay by several laboratories.
